According to ChEMBL document CHEMBL4177764 (J Med Chem, 2018):
Active and inactive are the calls of the source. No cut-off for these calls is given here.

Experiments:
Format in all cases: cell-based
[1] = molecular target: T1, Aurora kinase A (Homo sapiens) (UniProt O14965); assay: Induction of aurora A degradation in human NCI-H3122 cells at 0.01 to 1 uM after 16 hrs by immunoblot method
T1 sequence (whole entry): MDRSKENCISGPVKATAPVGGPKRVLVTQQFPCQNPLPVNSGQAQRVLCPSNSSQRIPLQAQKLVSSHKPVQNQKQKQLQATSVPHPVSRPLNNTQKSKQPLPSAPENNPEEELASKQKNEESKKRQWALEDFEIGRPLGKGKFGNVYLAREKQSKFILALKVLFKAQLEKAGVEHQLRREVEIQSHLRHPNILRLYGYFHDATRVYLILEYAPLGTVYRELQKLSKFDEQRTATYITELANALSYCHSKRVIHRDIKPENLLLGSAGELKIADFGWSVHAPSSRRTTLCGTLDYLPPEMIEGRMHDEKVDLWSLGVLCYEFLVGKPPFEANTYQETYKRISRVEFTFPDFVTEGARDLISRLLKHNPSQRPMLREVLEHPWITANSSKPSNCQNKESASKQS
Summary of the method: (§1)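 H3122 (EML4-ALK NSCLC) and Karpas 299 (NPM-ALK ALCL) cells were exposed to dose titrations for 16 h. ALK and Aurora A levels were then assessed by immunoblot.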

[2] = molecular target: T1, Aurora kinase A (Homo sapiens); assay: Induction of aurora A degradation in human Kelly cells at 10 to 160 nM after 16 hrs by immunoblot method
Summary of the method: (§2)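 Kelly and CHLA20 neuroblastoma cells were treated with dose titrations for 16 h, then Aurora A was detected by immunoblot. CHLA20 cells were always co-treated with 125 nM tariquidar, an ABCB1 inhibitor.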

[3] = molecular target: T2, ALK tyrosine kinase receptor (Homo sapiens, UniProt Q9UM73); assay: Induction of ALK degradation in human NCI-H3122 cells after 16 hrs by immunoblot method
Summary of the method: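 H3122 and Karpas 299 cells were given a dose titration for 16 h. ALK and Aurora A were then read by immunoblot. DC50 was calculated from the titrations, two independent experiments.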
Target sequence in this assay (Q9UM73 whole entry): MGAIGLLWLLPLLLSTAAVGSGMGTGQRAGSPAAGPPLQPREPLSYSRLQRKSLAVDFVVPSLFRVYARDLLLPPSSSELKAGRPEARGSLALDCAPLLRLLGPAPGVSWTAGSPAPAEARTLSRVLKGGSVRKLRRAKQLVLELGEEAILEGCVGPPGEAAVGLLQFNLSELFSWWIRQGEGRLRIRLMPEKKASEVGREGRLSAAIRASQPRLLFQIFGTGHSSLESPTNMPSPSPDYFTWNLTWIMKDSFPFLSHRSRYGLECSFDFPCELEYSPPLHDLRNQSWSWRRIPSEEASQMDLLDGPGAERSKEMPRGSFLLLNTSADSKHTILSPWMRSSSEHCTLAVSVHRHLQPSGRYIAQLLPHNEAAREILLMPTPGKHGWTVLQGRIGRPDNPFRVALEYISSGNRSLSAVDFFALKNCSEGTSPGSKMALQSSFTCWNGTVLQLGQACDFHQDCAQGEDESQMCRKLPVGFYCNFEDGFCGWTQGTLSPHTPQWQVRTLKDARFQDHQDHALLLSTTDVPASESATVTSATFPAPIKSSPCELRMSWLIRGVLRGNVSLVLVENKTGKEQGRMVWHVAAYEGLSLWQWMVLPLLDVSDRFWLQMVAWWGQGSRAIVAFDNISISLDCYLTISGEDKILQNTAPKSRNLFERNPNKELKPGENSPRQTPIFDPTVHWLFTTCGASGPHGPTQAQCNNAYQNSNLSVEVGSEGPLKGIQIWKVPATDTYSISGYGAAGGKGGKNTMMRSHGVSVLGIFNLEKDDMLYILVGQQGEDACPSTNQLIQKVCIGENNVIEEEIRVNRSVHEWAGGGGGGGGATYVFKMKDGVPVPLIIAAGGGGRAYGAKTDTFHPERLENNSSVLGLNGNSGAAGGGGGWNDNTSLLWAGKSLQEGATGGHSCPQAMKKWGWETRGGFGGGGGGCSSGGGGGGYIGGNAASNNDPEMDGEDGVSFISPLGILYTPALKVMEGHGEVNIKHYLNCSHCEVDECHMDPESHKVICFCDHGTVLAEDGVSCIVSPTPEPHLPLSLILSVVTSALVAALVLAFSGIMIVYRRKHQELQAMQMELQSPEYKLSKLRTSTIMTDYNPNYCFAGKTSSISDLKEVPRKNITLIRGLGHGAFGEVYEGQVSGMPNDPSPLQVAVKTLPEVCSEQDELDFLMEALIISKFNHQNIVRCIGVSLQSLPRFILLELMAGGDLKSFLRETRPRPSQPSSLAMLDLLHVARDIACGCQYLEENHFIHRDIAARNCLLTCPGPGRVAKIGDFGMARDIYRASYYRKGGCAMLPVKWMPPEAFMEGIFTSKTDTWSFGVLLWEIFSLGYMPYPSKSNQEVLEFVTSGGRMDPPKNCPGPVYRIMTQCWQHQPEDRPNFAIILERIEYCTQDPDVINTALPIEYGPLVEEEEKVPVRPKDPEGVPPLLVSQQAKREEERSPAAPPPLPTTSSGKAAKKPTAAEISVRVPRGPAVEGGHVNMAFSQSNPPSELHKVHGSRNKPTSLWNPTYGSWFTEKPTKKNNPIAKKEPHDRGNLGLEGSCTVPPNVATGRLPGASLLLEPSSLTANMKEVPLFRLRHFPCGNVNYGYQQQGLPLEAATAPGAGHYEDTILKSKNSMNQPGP

[4] = molecular target: T1, Aurora kinase A (Homo sapiens); assay: Induction of aurora A degradation in human CHLA20 cells at 10 to 160 nM after 16 hrs by immunoblot method; summary of the method: as §2
[5] = molecular target: Ribosomal protein S6 kinase alpha-1 (Homo sapiens) (UniProt Q15418); assay: Induction of RPS6KA1 degradation in human Kelly cells at 100 nM measured over 2 to 16 hrs by immunoblot method
Ribosomal protein S6 kinase alpha-1 (Homo sapiens), sequence (Q15418 whole entry): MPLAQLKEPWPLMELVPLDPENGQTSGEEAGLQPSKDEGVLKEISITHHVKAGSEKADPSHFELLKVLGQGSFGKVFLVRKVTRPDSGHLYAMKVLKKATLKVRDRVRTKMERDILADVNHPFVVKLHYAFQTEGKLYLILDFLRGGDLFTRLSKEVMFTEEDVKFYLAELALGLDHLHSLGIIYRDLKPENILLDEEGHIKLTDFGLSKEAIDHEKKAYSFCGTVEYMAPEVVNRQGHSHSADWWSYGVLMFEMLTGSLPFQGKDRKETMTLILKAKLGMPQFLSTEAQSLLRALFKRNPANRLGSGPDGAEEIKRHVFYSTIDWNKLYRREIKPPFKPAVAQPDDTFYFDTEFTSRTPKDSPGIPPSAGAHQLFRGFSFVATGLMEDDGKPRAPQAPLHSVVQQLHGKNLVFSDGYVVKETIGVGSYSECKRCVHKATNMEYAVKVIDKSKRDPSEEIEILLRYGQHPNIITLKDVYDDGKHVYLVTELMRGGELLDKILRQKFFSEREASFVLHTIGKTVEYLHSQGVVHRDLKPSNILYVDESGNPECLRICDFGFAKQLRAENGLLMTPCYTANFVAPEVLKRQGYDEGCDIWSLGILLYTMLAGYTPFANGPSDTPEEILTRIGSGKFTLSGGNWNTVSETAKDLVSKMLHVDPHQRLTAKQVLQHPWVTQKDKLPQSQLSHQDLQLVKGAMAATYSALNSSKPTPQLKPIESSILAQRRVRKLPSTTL

[6] = molecular target: T1, Aurora kinase A (Homo sapiens); assay: Induction of aurora A degradation in human KARPAS299 cells at 0.01 to 1 uM after 16 hrs by immunoblot method; summary of the method: as §1
[7] = molecular target: T2, ALK tyrosine kinase receptor; assay: Induction of ALK degradation in human CHLA20 cells assessed as decrease in ALK phosphorylation at Y1507 at 250 nM after 6 to 48 hrs in presence of ABCB1 inhibitor tariquidar by immunoblot method
Target sequence in this assay (Q9UM73 19-1620 limits assumed): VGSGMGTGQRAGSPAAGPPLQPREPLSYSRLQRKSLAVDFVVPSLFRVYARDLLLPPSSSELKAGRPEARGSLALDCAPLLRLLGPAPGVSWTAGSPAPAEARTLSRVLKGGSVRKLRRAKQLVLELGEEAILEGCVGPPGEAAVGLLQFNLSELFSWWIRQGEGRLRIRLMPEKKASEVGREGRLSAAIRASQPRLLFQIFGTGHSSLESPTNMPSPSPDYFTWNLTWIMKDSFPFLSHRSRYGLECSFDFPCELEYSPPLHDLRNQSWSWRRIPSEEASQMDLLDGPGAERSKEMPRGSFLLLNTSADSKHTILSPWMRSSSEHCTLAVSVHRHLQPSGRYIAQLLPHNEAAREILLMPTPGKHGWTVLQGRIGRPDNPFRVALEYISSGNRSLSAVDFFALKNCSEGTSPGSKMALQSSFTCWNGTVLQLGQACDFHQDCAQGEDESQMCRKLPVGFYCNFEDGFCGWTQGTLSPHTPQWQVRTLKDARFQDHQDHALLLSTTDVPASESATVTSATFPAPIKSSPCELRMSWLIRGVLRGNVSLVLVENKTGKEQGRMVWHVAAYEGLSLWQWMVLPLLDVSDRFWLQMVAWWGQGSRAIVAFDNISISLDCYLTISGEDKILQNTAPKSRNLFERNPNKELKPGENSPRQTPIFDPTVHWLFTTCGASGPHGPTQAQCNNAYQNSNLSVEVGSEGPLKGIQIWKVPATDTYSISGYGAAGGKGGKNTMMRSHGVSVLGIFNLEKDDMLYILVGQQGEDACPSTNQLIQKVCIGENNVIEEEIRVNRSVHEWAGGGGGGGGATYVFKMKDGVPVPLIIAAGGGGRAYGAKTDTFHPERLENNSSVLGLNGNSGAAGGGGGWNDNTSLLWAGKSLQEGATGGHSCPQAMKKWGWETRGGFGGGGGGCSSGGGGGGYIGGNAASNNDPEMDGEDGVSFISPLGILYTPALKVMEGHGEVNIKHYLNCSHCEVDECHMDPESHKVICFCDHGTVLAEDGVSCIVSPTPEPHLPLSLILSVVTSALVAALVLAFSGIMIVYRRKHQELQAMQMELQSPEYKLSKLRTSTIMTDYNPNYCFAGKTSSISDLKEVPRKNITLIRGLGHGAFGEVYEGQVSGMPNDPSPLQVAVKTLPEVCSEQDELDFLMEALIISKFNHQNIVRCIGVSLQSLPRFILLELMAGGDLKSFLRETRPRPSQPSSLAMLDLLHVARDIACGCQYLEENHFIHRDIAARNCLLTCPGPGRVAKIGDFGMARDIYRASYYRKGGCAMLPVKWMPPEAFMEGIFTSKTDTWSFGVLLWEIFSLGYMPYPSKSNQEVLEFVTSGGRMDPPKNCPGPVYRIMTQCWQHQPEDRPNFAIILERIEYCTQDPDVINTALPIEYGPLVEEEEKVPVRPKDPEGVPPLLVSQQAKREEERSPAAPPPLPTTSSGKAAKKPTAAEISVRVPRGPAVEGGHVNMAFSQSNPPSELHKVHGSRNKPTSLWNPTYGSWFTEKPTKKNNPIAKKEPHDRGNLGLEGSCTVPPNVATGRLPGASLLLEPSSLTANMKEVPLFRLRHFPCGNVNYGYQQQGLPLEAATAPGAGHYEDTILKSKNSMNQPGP

[8] = molecular target: Signal transducer and activator of transcription 3 (Homo sapiens) (UniProt P40763); assay: Inhibition of STAT3 phosphorylation at Y705 in human CHLA20 cells at 250 nM after 6 to 48 hrs in presence of ABCB1 inhibitor tariquidar by immunoblot method
Signal transducer and activator of transcription 3 (Homo sapiens), sequence (P40763 whole entry): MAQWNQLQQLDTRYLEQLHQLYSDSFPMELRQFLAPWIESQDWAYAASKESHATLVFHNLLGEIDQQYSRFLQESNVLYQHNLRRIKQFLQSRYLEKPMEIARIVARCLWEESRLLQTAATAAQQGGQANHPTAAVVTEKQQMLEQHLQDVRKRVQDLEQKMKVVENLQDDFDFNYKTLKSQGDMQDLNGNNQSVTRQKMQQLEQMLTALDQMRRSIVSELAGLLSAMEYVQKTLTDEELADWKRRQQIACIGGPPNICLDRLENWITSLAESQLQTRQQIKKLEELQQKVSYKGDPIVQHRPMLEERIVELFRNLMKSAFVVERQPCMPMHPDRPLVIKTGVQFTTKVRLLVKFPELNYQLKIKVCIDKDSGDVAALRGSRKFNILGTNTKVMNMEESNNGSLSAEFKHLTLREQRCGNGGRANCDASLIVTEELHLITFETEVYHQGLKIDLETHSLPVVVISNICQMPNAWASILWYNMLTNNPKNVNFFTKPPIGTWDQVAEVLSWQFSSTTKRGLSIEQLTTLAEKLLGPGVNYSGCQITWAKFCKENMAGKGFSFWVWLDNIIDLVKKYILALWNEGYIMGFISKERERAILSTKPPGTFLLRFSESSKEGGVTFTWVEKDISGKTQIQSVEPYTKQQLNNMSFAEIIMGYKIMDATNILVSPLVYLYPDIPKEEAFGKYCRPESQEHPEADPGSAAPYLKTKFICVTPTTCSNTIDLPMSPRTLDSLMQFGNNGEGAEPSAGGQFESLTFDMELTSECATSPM

[9] = molecular target: Signal transducer and activator of transcription 3 (Homo sapiens) (UniProt P40763); assay: Inhibition of STAT3 phosphorylation at Y705 in human Kelly cells at 250 nM after 6 to 48 hrs by immunoblot method
[10] = molecular target: T2, ALK tyrosine kinase receptor; assay: Induction of ALK degradation in human Kelly cells assessed as decrease in ALK phosphorylation at Y1507 at 250 nM after 6 to 48 hrs by immunoblot method
Target sequence in this assay (Q9UM73 19-1620 limits assumed): as the sequence (Q9UM73 19-1620 limits assumed) above

`COc1cc(N2CCN(CCOCCOCCNC(=O)CNc3cccc4c3C(=O)N(C3CCC(=O)NC3=O)C4=O)CC2)ccc1Nc1ncc(Cl)c(Nc2ccccc2S(=O)(=O)C(C)C)n1` (configuration not stated) was tested, and the Activity [1] was “Active”, the Activity [2] was “Active” and the DC50 [3] was 0.01 µM. For the same compound, the Activity [4] was “Active”, the Activity [5] was “Active” and the Activity [6] was “Active”.

`Cc1cc(Nc2ncc(Cl)c(Nc3ccccc3S(=O)(=O)C(C)C)n2)c(OC(C)C)cc1C1CCN(CCOCCOCCNC(=O)CNc2cccc3c2C(=O)N(C2CCC(=O)NC2=O)C3=O)CC1` (configuration not stated) was tested, and the Activity [7] was “Active”, the inhibition [8] was “Active” and the DC50 [3] was 0.01 µM. The inhibition [9] was “Active”, the Activity [10] was “Active” and the Activity [5] was “Active”.
